For test [1], the target named is Mitogen-activated protein kinase kinase kinase 11 (Homo sapiens) (UniProt Q16584). Kind of test: Inhibition of MLK3 at 1 uM. The procedure, abridged:
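Kinase-panel screen using KINOMEscan technology, with 250–400 kinases per panel. Each compound was tested at a single concentration, and inhibition of each kinase was recorded. Selectivity was summarised as S(90), the fraction of kinases inhibited by more than 90%.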

Test [2] has as its target Interferon-induced, double-stranded RNA-activated protein kinase (Homo sapiens) (UniProt P19525). Kind of test: Inhibition of PRKR at 1 uM.
The target in test [3] is Receptor-interacting serine/threonine-protein kinase 2 (Homo sapiens) (UniProt O43353). Kind of test: Inhibition of RIPK2 at 1 uM.
The target in test [4] is T1, Serine/threonine-protein kinase TNNI3K (Homo sapiens) (UniProt Q59H18).
T1 sequence (whole entry): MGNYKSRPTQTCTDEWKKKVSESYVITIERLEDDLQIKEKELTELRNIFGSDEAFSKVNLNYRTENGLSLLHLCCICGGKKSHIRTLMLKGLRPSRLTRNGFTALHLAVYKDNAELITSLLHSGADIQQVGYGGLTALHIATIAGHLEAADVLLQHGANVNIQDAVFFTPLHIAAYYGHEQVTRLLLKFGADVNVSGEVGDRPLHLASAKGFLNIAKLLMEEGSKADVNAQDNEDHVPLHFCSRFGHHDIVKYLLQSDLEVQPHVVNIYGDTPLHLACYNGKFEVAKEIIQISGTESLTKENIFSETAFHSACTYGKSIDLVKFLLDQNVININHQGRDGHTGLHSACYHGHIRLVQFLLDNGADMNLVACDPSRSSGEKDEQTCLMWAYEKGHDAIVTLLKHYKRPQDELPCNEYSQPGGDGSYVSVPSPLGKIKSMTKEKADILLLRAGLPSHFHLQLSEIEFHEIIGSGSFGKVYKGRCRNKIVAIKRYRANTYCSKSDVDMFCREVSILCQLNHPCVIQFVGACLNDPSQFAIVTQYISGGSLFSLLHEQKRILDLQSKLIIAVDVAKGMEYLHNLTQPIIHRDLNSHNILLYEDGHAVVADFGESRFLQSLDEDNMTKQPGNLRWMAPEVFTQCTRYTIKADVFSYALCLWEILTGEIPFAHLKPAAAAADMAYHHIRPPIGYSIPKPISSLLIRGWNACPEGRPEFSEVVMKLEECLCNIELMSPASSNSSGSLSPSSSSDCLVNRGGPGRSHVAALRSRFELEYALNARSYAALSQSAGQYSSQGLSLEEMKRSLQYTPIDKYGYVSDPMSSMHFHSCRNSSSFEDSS
Briefly: Inhibition of TNNI3K at 1 uM.

The test system of test [5] is Epidermal growth factor receptor (Homo sapiens), P00533 [G719C]. Briefly: Inhibition of EGFR G719C mutant at 1 uM. It is filed as protein assay. The method, boiled down:
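Single-concentration screen using Ambit Bioscience KINOMEscan technology across a panel of 250–400 kinases. Per-kinase inhibition from this screen was summarized as S(90), the fraction of kinases inhibited by more than 90%.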

The target in test [6] is T2, Cyclin-G-associated kinase (Homo sapiens) (UniProt O14976).
T2 sequence (whole entry): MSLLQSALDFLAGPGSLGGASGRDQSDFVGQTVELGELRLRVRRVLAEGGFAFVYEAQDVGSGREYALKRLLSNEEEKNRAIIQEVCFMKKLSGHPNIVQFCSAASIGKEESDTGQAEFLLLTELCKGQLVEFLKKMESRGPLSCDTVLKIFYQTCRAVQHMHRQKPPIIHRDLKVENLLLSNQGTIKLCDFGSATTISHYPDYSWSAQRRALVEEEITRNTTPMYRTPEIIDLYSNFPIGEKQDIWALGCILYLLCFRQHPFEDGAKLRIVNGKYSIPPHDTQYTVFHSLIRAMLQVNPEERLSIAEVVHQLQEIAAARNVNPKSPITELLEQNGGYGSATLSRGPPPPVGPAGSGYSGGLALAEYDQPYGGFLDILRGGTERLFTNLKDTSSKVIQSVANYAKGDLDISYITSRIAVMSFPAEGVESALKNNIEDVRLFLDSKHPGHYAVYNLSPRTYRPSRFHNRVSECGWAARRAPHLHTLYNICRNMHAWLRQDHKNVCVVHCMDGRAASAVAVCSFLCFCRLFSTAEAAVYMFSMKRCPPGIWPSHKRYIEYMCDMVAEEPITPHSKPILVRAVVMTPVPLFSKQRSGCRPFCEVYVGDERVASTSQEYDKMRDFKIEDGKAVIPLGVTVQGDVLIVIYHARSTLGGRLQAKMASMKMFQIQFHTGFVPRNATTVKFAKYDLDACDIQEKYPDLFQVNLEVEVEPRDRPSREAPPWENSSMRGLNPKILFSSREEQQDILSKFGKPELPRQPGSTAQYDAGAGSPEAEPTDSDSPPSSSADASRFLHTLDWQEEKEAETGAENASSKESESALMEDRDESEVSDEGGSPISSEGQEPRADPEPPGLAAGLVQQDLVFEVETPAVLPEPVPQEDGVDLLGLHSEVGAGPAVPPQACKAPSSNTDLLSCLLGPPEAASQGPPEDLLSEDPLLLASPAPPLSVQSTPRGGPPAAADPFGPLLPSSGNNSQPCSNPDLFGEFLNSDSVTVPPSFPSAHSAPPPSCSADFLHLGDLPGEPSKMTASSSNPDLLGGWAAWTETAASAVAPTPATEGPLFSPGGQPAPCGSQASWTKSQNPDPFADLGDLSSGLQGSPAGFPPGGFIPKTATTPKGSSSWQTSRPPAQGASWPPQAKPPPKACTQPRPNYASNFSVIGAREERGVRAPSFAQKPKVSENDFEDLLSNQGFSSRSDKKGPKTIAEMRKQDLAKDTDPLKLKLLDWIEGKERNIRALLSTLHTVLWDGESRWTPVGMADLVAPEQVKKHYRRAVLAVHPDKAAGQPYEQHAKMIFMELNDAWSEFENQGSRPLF
Briefly: Inhibition of GAK at 1 uM. The method, boiled down:
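Single-concentration screen on the Ambit KINOMEscan platform, run against a panel of 250–400 kinases. Per-kinase inhibition was also summarized as S(90), the fraction of kinases inhibited by more than 90%.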

Chain of Receptor-interacting serine/threonine-protein kinase 2 (Homo sapiens) (O43353 whole entry): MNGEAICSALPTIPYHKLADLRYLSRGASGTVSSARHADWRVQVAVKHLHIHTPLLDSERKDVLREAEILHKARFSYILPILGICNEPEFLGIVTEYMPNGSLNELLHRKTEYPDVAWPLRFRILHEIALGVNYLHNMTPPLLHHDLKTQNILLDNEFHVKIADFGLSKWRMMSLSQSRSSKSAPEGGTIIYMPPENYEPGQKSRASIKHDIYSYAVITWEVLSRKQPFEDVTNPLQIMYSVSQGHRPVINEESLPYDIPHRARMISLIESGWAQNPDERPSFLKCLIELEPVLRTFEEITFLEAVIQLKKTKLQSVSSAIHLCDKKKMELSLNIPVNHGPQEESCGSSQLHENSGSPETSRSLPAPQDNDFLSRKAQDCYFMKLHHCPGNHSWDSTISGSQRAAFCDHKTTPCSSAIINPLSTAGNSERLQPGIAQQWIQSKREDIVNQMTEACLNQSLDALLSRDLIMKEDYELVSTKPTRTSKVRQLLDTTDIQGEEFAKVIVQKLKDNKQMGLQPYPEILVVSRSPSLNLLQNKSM
Chain of Mitogen-activated protein kinase kinase kinase 11 (Homo sapiens) (Q16584 whole entry, looked up): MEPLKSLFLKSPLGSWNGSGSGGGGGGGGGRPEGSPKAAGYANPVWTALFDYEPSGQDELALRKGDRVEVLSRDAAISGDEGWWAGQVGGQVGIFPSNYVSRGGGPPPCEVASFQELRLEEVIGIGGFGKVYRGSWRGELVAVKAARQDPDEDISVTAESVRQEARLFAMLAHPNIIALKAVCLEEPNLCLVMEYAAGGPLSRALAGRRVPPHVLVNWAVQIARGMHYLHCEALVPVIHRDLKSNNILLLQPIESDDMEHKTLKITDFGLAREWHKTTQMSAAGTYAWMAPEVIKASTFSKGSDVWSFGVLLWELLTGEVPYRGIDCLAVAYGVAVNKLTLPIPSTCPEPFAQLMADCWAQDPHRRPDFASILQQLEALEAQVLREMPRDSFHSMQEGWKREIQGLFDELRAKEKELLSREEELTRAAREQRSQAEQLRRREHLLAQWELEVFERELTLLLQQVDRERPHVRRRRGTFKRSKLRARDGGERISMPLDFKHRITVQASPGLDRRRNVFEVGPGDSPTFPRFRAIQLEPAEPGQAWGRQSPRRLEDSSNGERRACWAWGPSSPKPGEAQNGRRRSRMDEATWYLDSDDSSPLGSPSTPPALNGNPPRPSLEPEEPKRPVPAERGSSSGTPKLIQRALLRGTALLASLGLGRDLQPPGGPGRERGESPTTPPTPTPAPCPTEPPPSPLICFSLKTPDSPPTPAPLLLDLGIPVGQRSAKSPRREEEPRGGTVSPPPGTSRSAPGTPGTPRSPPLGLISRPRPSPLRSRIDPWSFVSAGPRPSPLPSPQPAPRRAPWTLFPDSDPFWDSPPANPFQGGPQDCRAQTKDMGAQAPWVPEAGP
Chain of Interferon-induced, double-stranded RNA-activated protein kinase (Homo sapiens) (P19525 whole entry): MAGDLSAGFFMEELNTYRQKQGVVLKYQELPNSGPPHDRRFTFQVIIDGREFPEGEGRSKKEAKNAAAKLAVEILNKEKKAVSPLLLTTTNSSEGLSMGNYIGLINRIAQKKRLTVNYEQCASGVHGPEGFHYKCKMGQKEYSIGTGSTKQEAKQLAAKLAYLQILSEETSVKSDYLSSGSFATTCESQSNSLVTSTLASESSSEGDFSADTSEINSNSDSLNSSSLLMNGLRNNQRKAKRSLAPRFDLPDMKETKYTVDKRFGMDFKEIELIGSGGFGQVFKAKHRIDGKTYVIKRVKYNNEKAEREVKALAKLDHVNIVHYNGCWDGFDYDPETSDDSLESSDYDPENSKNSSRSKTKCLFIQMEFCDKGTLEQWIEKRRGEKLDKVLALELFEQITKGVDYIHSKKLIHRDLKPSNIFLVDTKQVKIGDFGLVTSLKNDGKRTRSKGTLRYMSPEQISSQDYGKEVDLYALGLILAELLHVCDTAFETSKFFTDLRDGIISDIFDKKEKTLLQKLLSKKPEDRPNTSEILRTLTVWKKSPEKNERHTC
Chain of Epidermal growth factor receptor (Homo sapiens), P00533 [G719C] (P00533 whole entry G719C): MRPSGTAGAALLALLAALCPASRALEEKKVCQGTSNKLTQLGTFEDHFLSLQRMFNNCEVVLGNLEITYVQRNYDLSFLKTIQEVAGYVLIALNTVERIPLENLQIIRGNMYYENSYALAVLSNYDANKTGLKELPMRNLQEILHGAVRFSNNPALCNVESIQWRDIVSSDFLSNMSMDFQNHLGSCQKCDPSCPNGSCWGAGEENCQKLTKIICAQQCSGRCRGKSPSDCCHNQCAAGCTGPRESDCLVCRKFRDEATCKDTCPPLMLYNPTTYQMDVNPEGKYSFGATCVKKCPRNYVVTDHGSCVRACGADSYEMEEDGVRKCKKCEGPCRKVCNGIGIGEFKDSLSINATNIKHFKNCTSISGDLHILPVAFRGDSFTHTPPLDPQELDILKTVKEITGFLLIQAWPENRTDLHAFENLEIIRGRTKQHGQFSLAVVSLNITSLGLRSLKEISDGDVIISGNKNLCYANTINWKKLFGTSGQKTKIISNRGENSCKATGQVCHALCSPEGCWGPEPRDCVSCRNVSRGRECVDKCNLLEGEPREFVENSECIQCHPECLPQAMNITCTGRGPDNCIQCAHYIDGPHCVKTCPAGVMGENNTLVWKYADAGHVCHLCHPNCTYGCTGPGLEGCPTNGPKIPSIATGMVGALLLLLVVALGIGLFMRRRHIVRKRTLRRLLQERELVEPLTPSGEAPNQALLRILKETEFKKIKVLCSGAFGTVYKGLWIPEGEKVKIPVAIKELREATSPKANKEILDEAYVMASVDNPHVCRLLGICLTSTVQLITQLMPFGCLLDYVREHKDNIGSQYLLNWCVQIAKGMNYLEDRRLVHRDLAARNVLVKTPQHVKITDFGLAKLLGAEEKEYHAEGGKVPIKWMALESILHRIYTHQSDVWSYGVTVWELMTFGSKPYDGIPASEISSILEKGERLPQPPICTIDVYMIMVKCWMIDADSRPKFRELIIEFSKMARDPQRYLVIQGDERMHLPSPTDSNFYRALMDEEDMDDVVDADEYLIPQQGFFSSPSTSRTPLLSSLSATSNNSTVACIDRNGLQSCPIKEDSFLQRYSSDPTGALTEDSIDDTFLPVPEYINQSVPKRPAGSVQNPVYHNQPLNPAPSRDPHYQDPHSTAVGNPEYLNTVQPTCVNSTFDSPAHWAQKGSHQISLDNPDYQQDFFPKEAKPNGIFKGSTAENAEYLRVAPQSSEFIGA

On to `O=C(c1ccc(-c2cnc3c(c2)N(Cc2cc(Cl)ccc2C(F)(F)F)CCN3)cc1)N1CCCCC1`, for which the inhibition in test [1], in test [2], in test [3], in test [4], in test [5] and in test [6] was less than 50% in each case.
For `CN1CCN(c2ccc(-c3cnc4c(c3)N(Cc3c(F)ccc(F)c3Cl)CCN4)cn2)CC1`, the inhibition in test [1], in test [2], in test [3], in test [4], in test [5] and in test [6] was less than 50% in each case.
On to `COC1CCN(C(=O)c2ccc(-c3cnc4c(c3)N(Cc3cc(Cl)ccc3C(F)(F)F)CCN4)cc2)CC1`, for which the inhibition in test [1], in test [2], in test [3], in test [4], in test [5] and in test [6] was less than 50% in each case.
Turning to `O=C(O)c1ccc(-c2cnc3c(c2)N(Cc2cc(Cl)ccc2C(F)(F)F)CCN3)cc1`, the inhibition in test [1] is less than 50%; in test [2], less than 50%; in test [3], less than 50%; in test [4], less than 50%; in test [5], less than 50%; in test [6] it was 66.5%.
As to `FC(F)(F)c1ccc(Cl)cc1CN1CCNc2ncc(-c3ccnc(N4CCNCC4)c3)cc21`, the inhibition in test [1], in test [2], in test [3], in test [4], in test [5] and in test [6] was less than 50% in each case.
Consider `CN1CCN(c2ccc(-c3cnc4c(c3)N(Cc3cc(Cl)ccc3Cl)CCN4)cn2)CC1`, for which the inhibition in test [1], in test [2], in test [3], in test [4], in test [5] and in test [6] was less than 50% each time.
On to `O=C(c1ccc(-c2cnc3c(c2)N(Cc2cc(Cl)ccc2C(F)(F)F)CCN3)cc1)N1CCC(N2CCCC2)CC1`, for which the inhibition in test [1], in test [2], in test [3], in test [4], in test [5] and in test [6] was less than 50% in each case.
With `CN1CCN(c2ccc(-c3cnc4c(c3)N(Cc3cc(Cl)ccc3C(F)(F)F)CCN4)cn2)CC1`, the inhibition in test [1], in test [2], in test [3], in test [4], in test [5] and in test [6] was less than 50% throughout.
Take `CC(=O)N1CCN(c2cc(-c3cnc4c(c3)N(Cc3cc(Cl)ccc3C(F)(F)F)CCN4)ccn2)CC1`: the inhibition in test [1], in test [2], in test [3], in test [4], in test [5] and in test [6] was less than 50% throughout.
Turning to `CN1CCN(c2ccc(-c3cnc4c(c3)N(Cc3cc(F)ccc3F)CCN4)cn2)CC1`, the inhibition in test [1], in test [2], in test [3], in test [4], in test [5] and in test [6] was less than 50% throughout.

The values are drawn from ChEMBL document CHEMBL1165965, “Synthesis and structure-activity relationships of 1,2,3,4-tetrahydropyrido[2,3-b]pyrazines as potent and selective inhibitors of the anaplastic lymphoma kinase” (Bioorg Med Chem, 2010).
